The text below walks through data of ChEMBL document CHEMBL4033778, “Species-Selective Pyrimidineamine Inhibitors of Trypanosoma brucei S-Adenosylmethionine Decarboxylase” (J Med Chem, 2018).

Each structure is given as a SMILES string. The source made the active and inactive calls. The calls are words filed in the database; no cut-off is given here.

Series [1] is described as follows: Inhibition of recombinant Trypanosoma brucei N-terminal His6-tagged AdoMetDC/prozyme hetrodimer expressed in Escherichia coli BL21/DE3 cells at pH 6.8 by RapidFire-MS-based enzyme activity assay.
Series [2] in a line: Inhibition of recombinant Trypanosoma brucei N-terminal His6-tagged AdoMetDC/prozyme hetrodimer expressed in Escherichia coli BL21/DE3 cells at pH 7.7 by RapidFire-MS-based enzyme activity assay.
Series [3] can be described thus: Inhibition of recombinant Trypanosoma brucei N-terminal His6-tagged AdoMetDC/prozyme hetrodimer expressed in Escherichia coli BL21/DE3 cells at pH 7.2 by RapidFire-MS-based enzyme activity assay.
Series [4] deals with Trypanosoma brucei. The series can be described thus: Ratio of IC50 for recombinant Trypanosoma brucei N-terminal His6-tagged AdoMetDC/prozyme hetrodimer expressed in Escherichia coli BL21/DE3 cells at pH 7.7 to IC50 for recombinant Trypanosoma brucei N-terminal His6-tagged AdoMetDC/prozyme hetrodimer expressed in Escherichia coli BL21/DE3 cells at pH 6.8.
A further series concerns human MDR1 (P-gp). The experiment in a line: Apparent permeability from basolateral side to apical side in MDCK2 harboring human MDR1 cells in absence of Pgp inhibitor GF120918 at 10 to 20 uM after 60 mins by LC-MS/MS method. Type of series: ADME, cell-based, Canis lupus familiaris, MDCK-II. The conditions noted are these: dog, MDCK-MDR1. In outline: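 MDCKII-hMDR1 monolayer permeability measured with or without Pgp inhibitor GF120918.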

Series [5] deals with Trypanosoma brucei. The series can be described thus: Reversible inhibition of recombinant Trypanosoma brucei N-terminal His6-tagged AdoMetDC/prozyme hetrodimer expressed in Escherichia coli BL21/DE3 cells using S-adenosyl-L-methionine as substrate preincubated for 30 mins followed by 100 fold dilution and substrate addition measured every 5 mins by RapidFire-mass spectrometry.

The nature of series [6]: Competitive inhibition of recombinant Trypanosoma brucei N-terminal His6-tagged AdoMetDC/prozyme hetrodimer expressed in Escherichia coli BL21/DE3 cells using S-adenosyl-L-methionine as substrate preincubated for 30 mins followed by substrate addition measured every 5 mins by double-reciprocal Lineweaver-Burk plot analysis.
The target in series [7] is T1, S-adenosylmethionine decarboxylase proenzyme (Homo sapiens) (UniProt P17707).
T1 sequence (whole entry): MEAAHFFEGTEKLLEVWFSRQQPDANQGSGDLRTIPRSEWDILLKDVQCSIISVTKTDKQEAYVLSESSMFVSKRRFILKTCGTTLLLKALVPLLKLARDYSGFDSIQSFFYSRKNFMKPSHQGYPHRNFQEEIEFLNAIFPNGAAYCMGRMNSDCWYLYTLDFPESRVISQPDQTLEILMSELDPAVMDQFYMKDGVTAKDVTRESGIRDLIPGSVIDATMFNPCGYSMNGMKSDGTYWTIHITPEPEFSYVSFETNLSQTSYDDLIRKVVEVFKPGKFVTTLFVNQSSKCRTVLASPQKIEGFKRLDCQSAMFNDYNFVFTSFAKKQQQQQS
The experiment in a line: Inhibition of recombinant human N-terminal His6-tagged AdoMetDC expressed in Escherichia coli BL21/DE3 cells at 180 uM at pH 7.2 by RapidFire-MS-based enzyme activity assay.

Series [8] addresses T2, S-adenosylmethionine decarboxylase proenzyme (Trypanosoma brucei brucei) (UniProt P50244).
T2 sequence (whole entry): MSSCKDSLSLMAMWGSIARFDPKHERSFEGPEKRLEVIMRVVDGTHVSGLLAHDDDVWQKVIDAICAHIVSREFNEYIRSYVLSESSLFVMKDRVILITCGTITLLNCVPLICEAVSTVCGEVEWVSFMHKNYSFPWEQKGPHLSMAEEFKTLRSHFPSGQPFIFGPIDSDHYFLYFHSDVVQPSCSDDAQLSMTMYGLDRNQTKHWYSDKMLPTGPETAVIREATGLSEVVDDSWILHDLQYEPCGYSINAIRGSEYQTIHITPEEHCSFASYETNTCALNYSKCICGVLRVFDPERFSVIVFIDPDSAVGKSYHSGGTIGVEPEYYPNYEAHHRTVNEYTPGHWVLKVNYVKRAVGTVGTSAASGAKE
The series can be described thus: Inhibition of AdoMetDC in bloodstream form Trypanosoma brucei brucei Lister 427 assessed as increase in prozyme level at 1.5 times EC50 after 24 hrs by Western blot method.

For series [9], the system named is Liver. The series can be described thus: Metabolic stability in CD-1 mouse pooled liver microsomes at 1 uM in presence of NADPH measured up to 30 mins by LC-MS/MS method. Type of series: ADME, microsome. The conditions noted are these: 0.5 h. For orientation: Microsomes from liver hold many membrane-bound enzymes, among them those of drug oxidation.
Series [10] concerns Liver. The experiment in a line: Metabolic stability in mixed gender human pooled liver microsomes at 1 uM in presence of NADPH measured up to 30 mins by LC-MS/MS method. Type of series: ADME, microsome. The conditions noted are these: 0.5 h.
For series [11], the target named is T3, S-adenosylmethionine decarboxylase proenzyme (Homo sapiens, UniProt P17707).
T3 sequence (P17707 whole entry): T1 sequence (whole entry)
The experiment in a line: Inhibition of recombinant human N-terminal His6-tagged AdoMetDC expressed in Escherichia coli BL21/DE3 cells at pH 7.2 by RapidFire-MS-based enzyme activity assay.

Series [12] deals with Trypanosoma brucei brucei. The experiment in a line: Antitrypanosomal activity against blood stream form Trypanosoma brucei brucei Lister 427 at 100 uM after 48 hrs by CellTiter-Glo assay. It is filed as functional. In outline: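 Bloodstream-form parasites grown in HMI-19 with fetal bovine serum, exposed 48 h to a 3-fold serial dilution (0.0038–25 μM or 0.015–100 μM final; 0.1% DMSO vehicle). Cell density read by ATP bioluminescence (CellTiter-Glo). Triplicate; EC50 from normalized response vs log concentration fit, bottom fixed at 0, Hill slope fixed at –8 when curve steepness gave ambiguous fit. Percent inhibition given at top concentration when <50%.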

In general, IC50 refers to the concentration needed to halve the response being measured. What is called Papp B→A is the apparent permeability from the basolateral to the apical side of a cell layer. A word on the inhibition: it is the share of the control response that was lost under treatment. A word on the Ki: it is a dissociation constant, usually derived from enzyme kinetics or from competition with a known ligand. Turning to `Cc1cc(Nc2cc(Cl)cc(Cl)c2)nc(N)n1`, the IC50 came out at 500 nM in series [1], 30 µM in series [2] and 3.7 µM in series [3]. Besides, the Ratio IC50 in the series on Trypanosoma brucei [4] stood at 60. Moreover, the Papp B→A at 1 h, up to 20 µM in the series on human MDR1 (P-gp) came to 13.5 ×10⁻⁶ cm/s. For the same molecule, the inhibition entry (in the series with Trypanosoma brucei [5]; in series [8]) was “Active” in each case. The Ki in series [6] is 2600 nM. Further, in series [7], the inhibition was determined as 27%. The Stability entry in the series with Liver [9] and in the series on Liver [10] was “Unstable” throughout.

In the case of `Cc1cc(Nc2cc(Cl)cc(Cl)c2O)nc(N)n1`, the IC50 is > 180 µM in series [11] and 37 µM in [3]. The molecule also registered an Activity in series [12] of 26%.
